Measured values from ChEMBL document CHEMBL1156871, “Nonpeptidic tetrafluorophenoxymethyl ketone cruzain inhibitors as promising new leads for Chagas disease chemotherapy” (J Med Chem, 2010).
The source made the active and inactive calls. No cut-off for these calls is given here.

Legend:
Cruzipain = Cruzipain (Trypanosoma cruzi, UniProt P25779); assay: (§1) Inhibition of Trypanosoma cruzi cruzain
Trypanosoma cruzi [1] = assay: Antitrypanosomal activity against Trypanosoma cruzi Y strain infected in BESM cells assessed as reduction of parasite number after 72 hrs; type: functional, organism-based
How it was run: (§2)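 BESM cells in RPMI-1640 with 5% heat-inactivated FCS (37 °C, 5% CO2) infected with Y-strain trypomastigotes, then given fresh medium with inhibitor at 0, 0.3, 1, 3 and 10 μM for 72 h. Fixed in 4% paraformaldehyde and stained with DAPI (0.1 μg/mL), then imaged. Nuclei were sorted by size: host >150 μm², parasite 2-4 μm². The parasite/host nuclei ratio gave the IC50, and the loss of host nuclei gave cytotoxicity. Duplicate or triplicate runs averaged.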

[2] = Cytotoxicity against BEMS cells; type: cell-based; settings: Bos taurus; how it was run: as §2
[3] = target: Cruzipain (Trypanosoma cruzi) (UniProt P25779); assay: as §1
[4] = target: Cruzipain (Trypanosoma cruzi) (UniProt P25779); assay: Ratio of kinact to Ki for Trypanosoma cruzi cruzain
Trypanosoma cruzi [5] = assay: Antitrypanosomal activity against Trypanosoma cruzi trypomastigotes infected mouse model assessed as chagas disease symptoms at 20 mg/kg, ip bid for 27 days measured after 77 days of post infection
Trypanosoma cruzi [6] = assay: Antitrypanosomal activity against Trypanosoma cruzi trypomastigotes infected in C3H mouse assessed as infection in spleen at 20 mg/kg, ip bid for 27 days; type: functional, organism-based; parameters: dose 20 mg/kg
How it was run: (§3)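 Female C3H mice (mean 22 g) infected ip with 1.2 × 10⁶ tissue-culture trypomastigotes. From 24 h post-infection, treated (n=5) with 20 mg/kg ip b.i.d. for 27 days in 70% DMSO:30% water, prepared daily; untreated controls n=3. Mice were sacrificed at day 77 post-infection for symptom scoring and histopathology of heart, skeletal muscle, liver, spleen and colon.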

Trypanosoma cruzi [7] = assay: Antitrypanosomal activity against Trypanosoma cruzi trypomastigotes infected in C3H mouse assessed as acute chagas disease symptoms at 20 mg/kg, ip bid for 27 days; type: functional, organism-based; parameters: dose 20 mg/kg; how it was run: as §3
Trypanosoma cruzi [8] = assay: Antitrypanosomal activity against Trypanosoma cruzi trypomastigotes infected in C3H mouse assessed as infection in liver at 20 mg/kg, ip bid for 27 days; type: functional, organism-based; parameters: dose 20 mg/kg; how it was run: as §3
Trypanosoma cruzi [9] = assay: Antitrypanosomal activity against Trypanosoma cruzi trypomastigotes infected in C3H mouse assessed as infection in skeletal muscle at 20 mg/kg, ip bid for 27 days; type: functional, organism-based; parameters: dose 20 mg/kg; settings: Muscle tissue; how it was run: as §3
Trypanosoma cruzi [10] = assay: Antitrypanosomal activity against Trypanosoma cruzi trypomastigotes infected in C3H mouse assessed as infection in colon at 20 mg/kg, ip bid for 27 days; type: functional, organism-based; parameters: dose 20 mg/kg; how it was run: as §3
Mus musculus = assay: Toxicity in Trypanosoma cruzi trypomastigotes infected mouse model at 20 mg/kg, ip bid for 27 days; settings: in vivo, 648 h
Trypanosoma cruzi [11] = assay: Antitrypanosomal activity against Trypanosoma cruzi trypomastigotes infected in C3H mouse assessed as infection in heart at 20 mg/kg, ip bid for 27 days; type: functional, organism-based; parameters: dose 20 mg/kg; how it was run: as §3

Chain of Cruzipain (Trypanosoma cruzi) (P25779 123-467 limits assumed): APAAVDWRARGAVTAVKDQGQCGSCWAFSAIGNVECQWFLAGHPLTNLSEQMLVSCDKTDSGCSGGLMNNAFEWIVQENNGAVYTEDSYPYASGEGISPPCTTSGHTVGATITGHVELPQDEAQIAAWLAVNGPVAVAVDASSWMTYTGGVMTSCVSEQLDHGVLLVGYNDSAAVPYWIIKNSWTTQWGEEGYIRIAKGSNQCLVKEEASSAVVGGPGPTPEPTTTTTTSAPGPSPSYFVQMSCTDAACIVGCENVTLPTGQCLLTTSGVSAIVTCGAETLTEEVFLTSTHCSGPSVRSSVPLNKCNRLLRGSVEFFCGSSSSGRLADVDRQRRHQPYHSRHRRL
Chain of Cruzipain (P25779 whole entry): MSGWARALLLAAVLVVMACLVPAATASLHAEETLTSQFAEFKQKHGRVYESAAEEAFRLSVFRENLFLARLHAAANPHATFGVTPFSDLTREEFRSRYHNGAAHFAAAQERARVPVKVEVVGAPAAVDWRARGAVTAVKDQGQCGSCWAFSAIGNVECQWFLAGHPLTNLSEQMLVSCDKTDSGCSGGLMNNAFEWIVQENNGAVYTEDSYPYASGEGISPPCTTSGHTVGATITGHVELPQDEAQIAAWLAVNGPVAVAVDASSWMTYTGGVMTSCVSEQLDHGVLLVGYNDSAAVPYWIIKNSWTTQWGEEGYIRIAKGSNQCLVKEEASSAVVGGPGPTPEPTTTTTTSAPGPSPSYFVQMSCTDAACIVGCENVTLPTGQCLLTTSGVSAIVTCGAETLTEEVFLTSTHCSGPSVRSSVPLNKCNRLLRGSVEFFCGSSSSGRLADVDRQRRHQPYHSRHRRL

| Compound | Ki (Cruzipain) | IC50 (Trypanosoma cruzi [1]) | IC50 [2] | Kinact [3] | Ratio [4] | Activity (Trypanosoma cruzi [5]) | Activity (Trypanosoma cruzi [6]) | Activity (Trypanosoma cruzi [7]) | Activity (Trypanosoma cruzi [8]) | Activity (Trypanosoma cruzi [9]) | Activity (Trypanosoma cruzi [10]) | Activity (Mus musculus) | Activity (Trypanosoma cruzi [11]) |
| --- | --- | --- | --- | --- | --- | --- | --- | --- | --- | --- | --- | --- | --- |
| CCCCC(C(=O)COc1c(F)c(F)cc(F)c1F)n1cc([C@@](C)(NCc2ccc3ncccc3c2)C2CCCC2)nn1 (some centres undefined) | 0.11 µM | 4.2 µM | 10 µM |  |  |  |  |  |  |  |  |  |  |
| CCCCC(C(=O)COc1c(F)c(F)cc(F)c1F)n1cc([C@@](C)(NCc2ccc3ncccc3c2)C2CCCCC2)nn1 (some centres undefined) | 1.22 µM |  |  | 0.037 s⁻¹ | 58000 M⁻¹ s⁻¹ |  |  |  |  |  |  |  |  |
| CCCCC(C(=O)COc1c(F)c(F)cc(F)c1F)n1cc([C@@](C)(NCc2ccc3ncccc3c2)C2CC2)nn1 (some centres undefined) | 0.94 µM | 4.3 µM | > 10 µM | 0.089 s⁻¹ | 179000 M⁻¹ s⁻¹ |  |  |  |  |  |  |  |  |
| CCC(C(=O)COc1c(F)c(F)cc(F)c1F)n1cc([C@@](C)(NCc2ccc3ncccc3c2)C2CCC2)nn1 (mixture of isomers) | 0.35 µM | 5.8 µM | > 10 µM | 0.096 s⁻¹ | 522000 M⁻¹ s⁻¹ |  |  |  |  |  |  |  |  |
| CCCCC(C(=O)COc1c(F)c(F)cc(F)c1F)n1cc([C@@](C)(NCc2ccc3ncccc3c2)C2CCC2)nn1 (some centres undefined) | 0.13 µM | 4.1 µM | > 10 µM | 0.047 s⁻¹ | 680000 M⁻¹ s⁻¹ |  |  |  |  |  |  |  |  |
| CCC(C(=O)COc1c(F)c(F)cc(F)c1F)n1cc([C@@](C)(NCc2ccc3ncccc3c2)C(C)C)nn1 (some centres undefined) | 1.04 µM | 8.3 µM | > 10 µM | 0.066 s⁻¹ | 124000 M⁻¹ s⁻¹ |  |  |  |  |  |  |  |  |
| CC(C(=O)COc1c(F)c(F)cc(F)c1F)n1cc([C@@](C)(NCc2ccc3ncccc3c2)C(C)C)nn1 (some centres undefined) | 6.76 µM |  |  | 0.043 s⁻¹ | 12300 M⁻¹ s⁻¹ |  |  |  |  |  |  |  |  |
| CCCCC(C(=O)COc1c(F)c(F)cc(F)c1F)n1cc([C@](C)(CC(C)C)NCc2ccc3ncccc3c2)nn1 (some centres undefined) | 0.1 µM | 3.1 µM | > 10 µM | 0.036 s⁻¹ | 657000 M⁻¹ s⁻¹ |  |  |  |  |  |  |  |  |
| CCC(C(=O)COc1c(F)c(F)cc(F)c1F)n1cc([C@](C)(CC(C)C)NCc2ccc3ncccc3c2)nn1 (some centres undefined) | 0.19 µM | 5.7 µM | > 10 µM | 0.048 s⁻¹ | 487000 M⁻¹ s⁻¹ |  |  |  |  |  |  |  |  |
| CCCCC(C(=O)COc1c(F)c(F)cc(F)c1F)n1cc([C@@](C)(NCc2ccc3ncccc3c2)C(C)C)nn1 (some centres undefined) |  | 5.1 µM | > 10 µM |  |  | Active | Active | Non-toxic | Active | inactive | Active | Non-toxic | Active |
